Converted amounts (≈) assume the structure as drawn.
Experiments:
Assay type in all cases: functional
[1] = system: Bacillus thuringiensis; assay: Antibacterial activity against Bacillus thuringiensis MTCC 6941 assessed as growth inhibition at 100 ug/disk after 24 hr by disk diffusion method; details: MTCC 6941, 24 h, read-out: DIZ
Outline: (§1)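 Disk diffusion on nutrient agar. Strains kept on NA slants at 37 °C and subcultured in nutrient broth before testing. A log-phase culture was spread on solidified medium, and sterile disks were loaded with compound from DMSO stock. DMSO served as control, with commercial antibiotics for reference. Plates ran 24 h at 37 °C, and inhibition zones (mm) were read in quadruplicate.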

[2] = system: Pseudomonas aeruginosa; assay: Antibacterial activity against Pseudomonas aeruginosa MTCC 2581 assessed as growth inhibition at 100 ug/disk after 24 hr by disk diffusion method; details: MTCC 2581, 24 h, read-out: DIZ; outline: as §1
[3] = system: Radical scavenging activity; assay: Antioxidant activity assessed as DPPH free radical scavenging activity after 20 min by UV-Vis spectrophotometric analysis; set-up: concentration or dose not given beside the values
Outline: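 DPPH radical scavenging: samples were held at room temperature for 20 min in the dark, and absorbance was read at 517 nm. The control contained DMSO without compound, and methanol was used for baseline correction. Scavenging percentage was calculated from the absorbances.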

[4] = system: Xanthomonas oryzae; assay: Antibacterial activity against Xanthomonas oryzae ITCC B-47 assessed as as growth inhibition at 100 ug/disk after 24 hr by disk diffusion method; details: ITCC B-47, 24 h, read-out: DIZ
[5] = system: Klebsiella pneumoniae; assay: Antibacterial activity against Klebsiella pneumoniae MTCC 7028 assessed as growth inhibition at 100 ug/disk after 24 hr by disk diffusion method; details: MTCC 7028, 24 h, read-out: DIZ; outline: as §1
[6] = system: Athelia rolfsii; assay: Antifungal activity against Athelia rolfsii ITCC 6181 by food poisoning method; details: Agroathelia rolfsii
Outline: (§2)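 Poisoned food technique on PDA at several concentrations. A 5 mm mycelial plug from the growing edge of a 2-week-old colony was placed inoculum-side down at the plate centre. Plates incubated at 27 °C until control growth was nearly complete. Colony diameter measured, percent inhibition calculated against control, LC50 derived. Four replicates per treatment.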

[7] = system: Staphylococcus aureus; assay: Antibacterial activity against Staphylococcus aureus MTCC 3160 assessed as growth inhibition at 100 ug/disk after 24 hr by disk diffusion method; details: MTCC 3160, 24 h, read-out: DIZ; outline: as §1
[8] = system: Bacillus pumilus; assay: Antibacterial activity against Bacillus pumilus MTCC 2466 assessed as growth inhibition at 100 ug/disk after 24 hr by disk diffusion method; details: MTCC 2466, 24 h, read-out: DIZ; outline: as §1
[9] = system: Dickeya chrysanthemi; assay: Antibacterial activity against Erwinia chrysanthemi ITCC B-40 assessed as as growth inhibition at 100 ug/disk after 24 hr by disk diffusion method; details: ITCC B-40, 24 h, read-out: DIZ; outline: as §1
[10] = system: Rhizoctonia solani; assay: Antifungal activity against Rhizoctonia solani ITCC 5563 by food poisoning method; outline: as §2

| Compound | zone of inhibition at 100 µg/disc [1] [mm] | zone of inhibition at 100 µg/disc [2] [mm] | Activity [3] [%] | zone of inhibition at 100 µg/disc [4] [mm] | zone of inhibition at 100 µg/disc [5] [mm] | LC50 [6] [µg/mL] | zone of inhibition at 100 µg/disc [7] [mm] | zone of inhibition at 100 µg/disc [8] [mm] | zone of inhibition at 100 µg/disc [9] [mm] | LC50 [10] [µg/mL] |
| --- | --- | --- | --- | --- | --- | --- | --- | --- | --- | --- |
| CCOC(=O)C1C(=O)C=C(c2ccc([N+](=O)[O-])cc2)CC1c1ccc2c(c1)OCO2 (stereo unspecified) | 0 | 0 | 3.6 | 0 | 0 | 4310 (≈ 10500 µM) | 0 | 0 | 10 | 29 (≈ 70.8 µM) |
| CCOC(=O)C1C(=O)C=C(c2ccc(OC)cc2)CC1c1ccc(OC)c(OC)c1 (stereo unspecified) | 0 | 0 | 4.71 | 0 | 0 | 315 (≈ 767 µM) | 0 | 0 | 0 | 34 (≈ 82.8 µM) |
| CCOC(=O)C1C(=O)C=C(c2ccc(OC)c(OC)c2)CC1c1ccc(OC)cc1 (stereo unspecified) | 0 | 0 | 11.3 | 0 | 0 | 504 (≈ 1230 µM) | 0 | 0 | 10 | – |
| O=C(/C=C/c1ccccc1)c1ccccc1 [CHALCONE] | 0 | 10 | 9.11 | 0 | 0 | 674 (≈ 3240 µM) | 5 | 0 | 10 | 2.49 (≈ 12 µM) |
| CCOC(=O)C1C(=O)C=C(c2ccc(F)cc2)CC1c1ccccc1 (stereo unspecified) | 0 | 0 | 3.86 | 0 | 10 | 319 (≈ 943 µM) | 0 | 0 | 10 | 35 (≈ 103 µM) |
| COc1ccc(/C=C/C(=O)c2ccc(C)cc2)cc1OC | 0 | 0 | 0.71 | 0 | 0 | 587 (≈ 2080 µM) | 0 | 0 | 0 | 107 (≈ 379 µM) |
| CCOC(=O)C1C(=O)C=C(c2ccc(C)cc2)CC1c1cc(OC)c(OC)c(OC)c1 (stereo unspecified) | 0 | 0 | 4.52 | 0 | 0 | 345 (≈ 813 µM) | 0 | 0 | 0 | 118 (≈ 278 µM) |
| CCOC(=O)C1C(=O)C=C(c2ccccc2)CC1c1ccc(OC)c(OC)c1 (stereo unspecified) | 0 | 5 | 4.23 | 0 | 0 | 323 (≈ 849 µM) | 0 | 0 | 0 | 198 (≈ 520 µM) |
| CCOC(=O)C1C(=O)C=C(c2ccc(C)cc2)CC1c1ccc(OC)c(OC)c1 (stereo unspecified) | 0 | 0 | 7.38 | 0 | 0 | 317 (≈ 804 µM) | 0 | 0 | 0 | 189 (≈ 479 µM) |
| CCOC(=O)C1C(=O)C=C(c2ccc(F)cc2)CC1c1cccc([N+](=O)[O-])c1 (stereo unspecified) | 0 | 0 | 4.23 | 0 | 0 | 285 (≈ 743 µM) | 0 | 0 | 10 | 157 (≈ 410 µM) |
| CCOC(=O)C1C(=O)C=C(c2ccccc2)CC1c1cc(OC)c(OC)c(OC)c1 (stereo unspecified) | 0 | 0 | 1.69 | 0 | 0 | 365 (≈ 889 µM) | 0 | 0 | 0 | 139 (≈ 339 µM) |
| CCOC(=O)C1C(=O)C=C(c2ccccc2)CC1c1ccccc1 (stereo unspecified) | 0 | 0 | 3.33 | 0 | 10 | 304 (≈ 949 µM) | 0 | 0 | 0 | 207 (≈ 646 µM) |
| CCOC(=O)C1C(=O)C=C(c2ccc3c(c2)OCO3)CC1c1ccc(OC)cc1 (stereo unspecified) | 0 | 0 | 4.26 | 0 | 0 | 380 (≈ 963 µM) | 0 | 0 | 0 | 396 (≈ 1000 µM) |
| CCOC(=O)C1C(=O)C=C(c2ccccc2)CC1c1ccc(C)cc1 (stereo unspecified) | 0 | 0 | 4.17 | 0 | 5 | 316 (≈ 945 µM) | 0 | 0 | 0 | 233 (≈ 697 µM) |
| CCCCC(O)(Cn1cncn1)c1ccc(Cl)cc1Cl (stereo unspecified) [HEXACONAZOLE] | – | – | – | – | – | 1.27 (≈ 4.04 µM) | – | – | – | 1.12 (≈ 3.56 µM) |
| Cc1ccc(/C=C/C(=O)c2ccc(C)cc2)cc1 [4,4'-DIMETHYLCHALCONE] | 0 | 0 | 1.19 | 0 | 0 | 549 (≈ 2320 µM) | 0 | 0 | 0 | 635 (≈ 2690 µM) |
| CCOC(=O)C1C(=O)C=C(c2ccc(C)cc2)CC1c1ccc(C)cc1 (stereo unspecified) | 0 | 10 | 3.54 | 0 | 5 | 321 (≈ 921 µM) | 0 | 0 | 0 | 231 (≈ 663 µM) |
| CCOC(=O)C1C(=O)C=C(c2ccc(Cl)c(Cl)c2)CC1c1ccc(OC)cc1 (stereo unspecified) | 0 | 0 | 2.92 | 0 | 0 | 6110 (≈ 14600 µM) | 0 | 0 | 0 | 1040 (≈ 2490 µM) |

Source: ChEMBL document CHEMBL3045565, “Microwave synthesis, characterization and bio-efficacy evaluation of novel chalcone based 6-carbethoxy-2-cyclohexen-1-one and 2H-indazol-3-ol derivatives” (Eur J Med Chem, 2013)
